Experimental data as given in ChEMBL document CHEMBL1156252, “Sigma-1 ligands: Tic-hydantoin as a key pharmacophore” (Eur J Med Chem, 2010).

Legend:
[1] = target: Sigma-1 receptor (Homo sapiens, Jurkat); assay: Displacement of [3H](+)-pentazocine from sigma 1 receptor in human Jurkat cells by scintillation counting
[2] = Displacement of [3H]DTG […] from sigma 2 receptor in rat cerebral cortex after 120 mins; assay type: tissue-based
Outline: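 Rat cerebral cortex membranes incubated with […] (5 nM) plus (+)-pentazocine (300 nM) to mask σ1 sites, with a concentration range of test compound, 2 h at 22 °C in 5 mM Tris/HCl pH 7.4. […] Bound ligand was collected by GF/B filtration, washed with ice-cold saline and counted by liquid scintillation.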

SMILES | IC50 [1] [µM] | IC50 [2] [µM]
CN(CCCN1C(=O)[C@H](Cc2ccccc2)N(C)C1=O)Cc1ccccc1 | > 0.2 | –
CN(CCCN1C(=O)c2ccncc2C1=O)Cc1ccccc1 | > 0.2 | –
CN(CCCn1c(=O)[nH]c2ccccc2c1=O)Cc1ccccc1 | 0.116 | –
CN(CCCn1c(=O)[nH]c2ccc(I)cc2c1=O)Cc1ccccc1 | 0.103 | –
CN(CCCN1C(=O)[C@@H]2Cc3ccccc3CN2C1=O)Cc1ccccc1 | – | > 0.5

The next lines start with the values.

IC50 [1] [µM] | IC50 [2] [µM] | SMILES
0.0045 | – | CN(CCCN1C(=O)C2Cc3ccccc3CN2C1=S)Cc1ccccc1 (centres undefined)
0.057 | – | CN(CCCN1C(=O)[C@H]2Cc3ccccc3C[C@H]2C1=O)Cc1ccccc1
> 0.2 | – | CN(CCCN1C(=O)c2cccnc2C1=O)Cc1ccccc1
> 0.2 | – | CN(CCCn1c(=O)[nH]c2ccc(Cl)cc2c1=O)Cc1ccccc1
